# Experimental data gathered from unrelated publications.
# Protocols differ between the studies behind these lines.
# Cell line: HT-29
# Observed: cell growth or viability
Compound,method,concentration,time,quantity,value
CCCCCCCC(=O)SCC/C=C/[C@@H]1CC(=O)NCc2nc(cs2)C2=N[C@@](C)(CS2)C(=O)N[C@@H](C(C)C)C(=O)O1,resazurin,,48 h,IC50,16.2 nM
O=C(N/N=C1\C(=O)N(Cc2ccccc2)c2ccc(Br)cc21)c1cc2ccccc2[nH]1,,,,IC50,2260 nM
COc1c2c(cc3c1OCO3)[C@]13C=C[C@H](OC)C[C@@H]1[N@](C2)C[C@H]3OC(=O)c1ccc2ccccc2c1,WST-1,,,IC50,> 10000 nM
c1ccc2c(c1)[I+]c1ccccc1-2,trypan blue,,48 h,IC50,~100 nM
COc1cc2c(O[C@@H]3O[C@H](CO)[C@@H](O)[C@H](O)[C@H]3O)c3c(c(-c4ccc5c(c4)OCO5)c2cc1OC)C(=O)OC3,,,,IC50,12000 nM
N.N.[Cl][Pt][Cl],SRB,,48 h,IC50,20000 nM
COc1ccc2c(c1)/C(=N/NC(=O)c1cc3ccccc3[nH]1)C(=O)N2Cc1ccccc1,,,,IC50,2280 nM
COc1ccc2[nH]cc(CCNc3nccc(Nc4cccc5c4ccn5C)n3)c2c1,fluorescence,,72 h,IC50,3.9 nM
COc1cc2c(c3c1C(=O)C[C@@H](c1ccccc1)O3)[C@H]1[C@@H](O2)OC(C)(C)[C@@H]1OC(C)=O,SRB,,72 h,IC50,> 10000 nM
O=C(N/N=C1\C(=O)N(Cc2ccccc2)c2ccc(F)cc21)c1cc2ccccc2[nH]1,,30 µM,,inhibition,94.3%
COc1c2c(cc3c1OCO3)[C@]13C=C[C@H](OC)C[C@@H]1[N@](C2)C[C@H]3OC(=O)c1ccoc1,WST-1,,,IC50,> 10000 nM
